In ChEMBL document CHEMBL1671683, “Activity of linezolid in an in vitro pharmacokinetic-pharmacodynamic model using different dosages and Staphylococcus aureus and Enterococcus faecalis strains with and without a hypermutator phenotype” (Antimicrob Agents Chemother, 2010):

Legend:
[1] = tested on: Staphylococcus aureus; test: Bactericidal activity against 12 hrs peripheral compartment culture samples of Staphylococcus aureus RN4220 MutS2 in two-compartment pharmacokinetic/pharmacodynamic model assessed as effect on bacterial count at 600 mg, bid administered as 0.5 hr infusion; assay type: functional
How it was run: (§1)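 An 18-h culture concentrated 50-fold was injected into the peripheral compartment 3 h pre-sampling (~10^8 CFU/ml E. faecalis, 10^9 S. aureus). Counts came from dilution plating (detection limit 2–3 log10 CFU/ml), expressed as Δlog CFU/ml from treatment start. Run in duplicate.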

[2] = tested on: Staphylococcus aureus; test: Bactericidal activity against 13 hrs peripheral compartment culture samples of Staphylococcus aureus RN4220 MutS2 in two-compartment pharmacokinetic/pharmacodynamic model assessed as effect on bacterial count at 600 mg, bid administered as 0.5 hr infusion; assay type: functional; how it was run: as §1
[3] = tested on: Staphylococcus aureus; test: Bactericidal activity against 24 hrs peripheral compartment culture samples of Staphylococcus aureus RN4220 MutS2 in two-compartment pharmacokinetic/pharmacodynamic model assessed as effect on bacterial count at 600 mg, bid administered as 0.5 hr infusion; assay type: functional; how it was run: as §1
[4] = tested on: Enterococcus faecalis; test: Bactericidal activity against 2 hrs peripheral compartment culture samples of Enterococcus faecalis ATCC 29212 in two-compartment pharmacokinetic/pharmacodynamic model assessed as effect on bacterial count at 200 mg, bid administered as 0.5 hr infusion; assay type: functional; how it was run: as §1
[5] = tested on: Enterococcus faecalis; test: Bactericidal activity against 1 hr peripheral compartment culture samples of Enterococcus faecalis ATCC 29212 in two-compartment pharmacokinetic/pharmacodynamic model assessed as effect on bacterial count at 600 mg, bid administered as 0.5 hr infusion; assay type: functional
How it was run: (§2)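 Two-compartment hollow-fibre model in cation-adjusted, protein-free MH broth, 37°C. Linezolid given as simulated 0.5-h infusion twice daily. Inoculum grown 18 h, concentrated 50-fold and placed in the peripheral compartment 3 h before t0. Peripheral samples at set times counted by dilution plating. First 10-fold dilution not plated, limiting detection to 2–3 log10 CFU/ml. Δlog CFU/ml taken from t0 count. Duplicates.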

[6] = tested on: Enterococcus faecalis; test: Bactericidal activity against 12.5 hrs peripheral compartment culture samples of Enterococcus faecalis ATCC 29212 in two-compartment pharmacokinetic/pharmacodynamic model assessed as effect on bacterial count at 600 mg, bid administered as 0.5 hr infusion; assay type: functional; how it was run: as §1
[7] = tested on: Enterococcus faecalis; test: Bactericidal activity against 24 hrs peripheral compartment culture samples of Enterococcus faecalis Ef1497 in two-compartment pharmacokinetic/pharmacodynamic model assessed as effect on bacterial count at 800 mg, bid administered as 0.5 hr infusion; assay type: functional; how it was run: as §1
[8] = tested on: Enterococcus faecalis; test: Bactericidal activity against 2 hrs peripheral compartment culture samples of Enterococcus faecalis Ef1497 MutM3 in two-compartment pharmacokinetic/pharmacodynamic model assessed as effect on bacterial count at 600 mg, bid administered as 0.5 hr infusion; assay type: functional; how it was run: as §1
[9] = tested on: Enterococcus faecalis; test: Bactericidal activity against 12.5 hrs peripheral compartment culture samples of Enterococcus faecalis Ef1497 MutM3 in two-compartment pharmacokinetic/pharmacodynamic model assessed as effect on bacterial count at 600 mg, bid administered as 0.5 hr infusion; assay type: functional; how it was run: as §1
[10] = Tmax in two-compartment pharmacokinetic/pharmacodynamic model at 200 mg, bid administered as 0.5 hrs infusion; assay type: ADME, organism-based; conditions: iv
How it was run: (§3)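 Two-compartment in vitro hollow-fibre model in cation-adjusted, protein-free Mueller-Hinton broth at 37°C. Human total-plasma linezolid profile simulated as 0.5-h infusion every 12 h for 48 h, computer-controlled syringe pump into central compartment. […] Peripheral samples assayed by validated HPLC-UV (quantification limit 0.39 μg/ml). Tmax read directly from concentration-time profiles. Run in duplicate.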

[11] = Residual concentration at the end of the administration interval in two-compartment pharmacokinetic/pharmacodynamic model at 200 mg, bid administered as 0.5 hrs infusion; assay type: ADME; conditions: iv, read-out: Drug uptake
[12] = Apparent volume of distribution in two-compartment pharmacokinetic/pharmacodynamic model at 400 mg, bid administered as 0.5 hrs infusion; assay type: ADME, organism-based; conditions: iv
[13] = Volume of distribution at steady state in two-compartment pharmacokinetic/pharmacodynamic model at 200 mg, bid administered as 0.5 hrs infusion; assay type: ADME, organism-based; conditions: iv, read-out: Vdss
[14] = Volume of distribution at steady state in two-compartment pharmacokinetic/pharmacodynamic model at 400 mg, bid administered as 0.5 hrs infusion; assay type: ADME, organism-based; conditions: iv, read-out: Vdss
[15] = tested on: Staphylococcus aureus; test: Bactericidal activity against 1 hr peripheral compartment culture samples of Staphylococcus aureus RN4220 in two-compartment pharmacokinetic/pharmacodynamic model assessed as effect on bacterial count at 600 mg, bid administered as 0.5 hr infusion; assay type: functional; how it was run: as §2
[16] = tested on: Staphylococcus aureus; test: Bactericidal activity against 12 hrs peripheral compartment culture samples of Staphylococcus aureus RN4220 in two-compartment pharmacokinetic/pharmacodynamic model assessed as effect on bacterial count at 600 mg, bid administered as 0.5 hr infusion; assay type: functional; how it was run: as §1
[17] = tested on: Staphylococcus aureus; test: Bactericidal activity against 14 hrs peripheral compartment culture samples of Staphylococcus aureus RN4220 in two-compartment pharmacokinetic/pharmacodynamic model assessed as effect on bacterial count at 600 mg, bid administered as 0.5 hr infusion; assay type: functional; how it was run: as §1
[18] = tested on: Staphylococcus aureus subsp. aureus RN4220; test: ABBC (0 to 24 hrs) in Staphylococcus aureus RN4220 MutS2 in two-compartment pharmacokinetic/pharmacodynamic model at 600 mg, bid administered as 0.5 hr infusion for 2 days
How it was run: (§4)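 Hollow-fibre two-compartment model in cation-adjusted, protein-free MH broth at 37°C. Human total-plasma linezolid profile simulated as 0.5-h infusion every 12 h for 48 h. Concentrated 18-h culture injected into the peripheral compartment 3 h before first sample, giving about 10^8 (E. faecalis) or 10^9 (S. aureus) CFU/ml. Viable counts by dilution plating over 0–24 h. Area indices calculated versus growth control curve. Duplicate runs.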

[19] = tested on: Enterococcus faecalis; test: ABBC (0 to 24 hrs) in Enterococcus faecalis ATCC 29212 in two-compartment pharmacokinetic/pharmacodynamic model at 600 mg, bid administered as 0.5 hr infusion for 2 days; assay type: functional; how it was run: as §4
[20] = tested on: Enterococcus faecalis; test: ABBC (0 to 24 hrs) in Enterococcus faecalis Ef1497 MutM3 in two-compartment pharmacokinetic/pharmacodynamic model at 600 mg, bid administered as 0.5 hr infusion for 2 days; assay type: functional; how it was run: as §4
[21] = Cmax in two-compartment pharmacokinetic/pharmacodynamic model at 600 mg, bid administered as 0.5 hr infusion over 24 hrs; assay type: ADME, organism-based; set-up: dose 600 mg; conditions: iv
[22] = Tmax in two-compartment pharmacokinetic/pharmacodynamic model at 200 mg, bid administered as 0.5 hr infusion over 24 hrs; assay type: ADME, organism-based; conditions: iv; how it was run: as §3
[23] = Residual concentration at the end of the administration interval in two-compartment pharmacokinetic/pharmacodynamic model at 200 mg, bid administered as 0.5 hr infusion over 24 hrs; assay type: ADME; conditions: in vivo, iv
[24] = AUC in two-compartment pharmacokinetic/pharmacodynamic model at 800 mg, bid administered as 0.5 hr infusion over 24 hrs; assay type: ADME; set-up: time < 24 hr, dose 800 mg; conditions: in vivo, iv
[25] = Apparent volume of distribution in two-compartment pharmacokinetic/pharmacodynamic model at 800 mg, bid administered as 0.5 hr infusion over 24 hrs; assay type: ADME, organism-based; conditions: in vivo, iv
[26] = Volume of distribution at steady state in two-compartment pharmacokinetic/pharmacodynamic model at 200 mg, bid administered as 0.5 hr infusion over 24 hrs; assay type: ADME, organism-based; conditions: iv, read-out: Vdss
[27] = in vitro; conditions: two-compartment pharmacokinetic/pharmacodynamic model, iv, 200 mg

Work on `CC(=O)NC[C@H]1CN(c2ccc(N3CCOCC3)c(F)c2)C(=O)O1` [LINEZOLID] yielded a log10CFU/ml [1] of 0.21, a log10CFU/ml [2] of -0.81 and a log10CFU/ml [3] of 0.52. It also gave a log10CFU/ml [4] of 0.09, a log10CFU/ml [5] of -0.12 and a log10CFU/ml [6] of 0.1. For the same molecule, the log10CFU/ml [7] was -0.04, the log10CFU/ml [8] was -0.05 and the log10CFU/ml [9] was 0.22. The Tmax [10] was 30 min, the concentration at 0.5 h [11] was 390 ng/mL and the Vd [12] was 130 L. It also gave a Vd [13] of 120 L, a Vd [14] of 112 L and a log10CFU/ml [15] of -0.07. The log10CFU/ml [16] was -0.15, the log10CFU/ml [17] was -0.24 and the ABBC [18] was -2.27 log10CFU/ml.hr. It also gave an ABBC [19] of 1.32 log10CFU/ml.hr, an ABBC [20] of -2.66 log10CFU/ml.hr and a Cmax [21] of 14600 ng/mL. For the same molecule, the Tmax [22] was 30 min, the Drug uptake [23] was 0.31 µg/mL and the AUC at 24 h [24] was 47700 ng·h/mL. For the same molecule, the Vd [25] was 102 L, the Vd [26] was 117 L and the half-life [27] was 376 min.
